Laboratory results reported in ChEMBL document CHEMBL5149972, “Novel Antimalarial Tetrazoles and Amides Active against the Hemoglobin Degradation Pathway in Plasmodium falciparum” (J Med Chem, 2021).
pEC50, pIC50: −log10 of the molar value. ≈ marks a conversion by molar mass, not a printed value. Calls of active or inactive are those of the source. The rule behind the calls is not given here.

Legend:
[1] = test system: Hemozoin; experiment: Inhibition of Beta-hematin assessed as bis-pyridyl-Fe(III)PPIX complex formation incubated for 5 hrs by NP40 detergent-mediated colorimetric assay
[2] = test system: Plasmodium falciparum; experiment: Antiplasmodial activity against Plasmodium falciparum NF54 expressing transgenic luciferase assessed as parasite kill rate at trophozoite stage incubated for 6 hrs by bioluminescence relative rate of kill (BRRoK) assay; type: functional, organism-based; settings: RBC
[3] = test system: Plasmodium falciparum; experiment: Antiplasmodial activity against Plasmodium falciparum NF54 expressing transgenic luciferase assessed as parasite kill rate at trophozoite stage incubated for 72 hrs by bioluminescence relative rate of kill (BRRoK) assay; type: functional, organism-based; settings: RBC
[4] = (§1) Cytotoxicity against human HepG2 cells assessed as reduction in cell viability incubated for 72 hrs by CellTiter-Glo assay; type: toxicity, cell-based; settings: HepG2 cells
[5] = test system: Plasmodium falciparum; experiment: Antiplasmodial activity against asexual blood stage Plasmodium falciparum 3D7 infected in human RBC assessed as parasite growth inhibition incubated for 72 hrs by SYBR Green dye based fluorescence assay; type: functional, organism-based; settings: Plasmodium falciparum, 3D7, Erythrocyte, 72 h
Summary of the method: (§2)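 Blood-stage cultures at 2% hematocrit, human O+ RBCs, RPMI 1640 + 25 mM HEPES, 0.5% Albumax-I, 23 mM bicarbonate, 92 μM hypoxanthine. Start at 0.5% parasitemia; 72 h at 37°C, 5% CO₂; freeze-thaw, then SYBR Green in saponin/Triton lysis buffer, 4 h RT dark; fluorescence ex 485/em 535 nm. 10-point curves, technical duplicates or triplicates, final 0.5% DMSO; four-parameter fit gives EC₅₀; mean ± std dev of biological replicates.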

[6] = test system: Plasmodium falciparum; experiment: Inhibition of hemozoin formation in sorbitol-synchronized early ring stage plasmodium falciparum NF54 trophozoites assessed as decrease in free hemozoin level at 0.5 to 3 times EC50 incubated for 32 hrs by flow cytometry analysis; type: functional; settings: DDE = dose-dependent effect
[7] = test system: Plasmodium falciparum; experiment: Inhibition of hemozoin formation in sorbitol-synchronized early ring stage plasmodium falciparum NF54 trophozoites assessed as decrease in free hemozoin-Fe level at 0.5 to 3 times EC50 incubated for 32 hrs by flow cytometry analysis; type: functional; settings: DDE = dose-dependent effect
[8] = test system: Plasmodium falciparum; experiment: Inhibition of hemozoin formation in sorbitol-synchronized early ring stage plasmodium falciparum NF54 trophozoites assessed as increase in free heme-Fe level at 0.5 to 3 times EC50 incubated for 32 hrs by flow cytometry analysis; type: functional; settings: DDE = dose-dependent effect
[9] = test system: Plasmodium falciparum; experiment: Inhibition of hemozoin formation in sorbitol-synchronized early ring stage plasmodium falciparum NF54 trophozoites assessed as increase in free heme level at 0.5 to 3 times EC50 incubated for 32 hrs by flow cytometry analysis; type: functional; settings: DDE = dose-dependent effect
[10] = test system: Plasmodium falciparum; experiment: Antiplasmodial activity against Plasmodium falciparum 3D7 infected in human RBC assessed as parasite growth inhibition incubated for 48 hrs by 3H-hypoxanthine incorporation assay; type: functional, organism-based; settings: 3D7, Erythrocyte
[11] = Kinetic solubility of compound in PBS at pH 6.5 by HPLC analysis; type: physicochemical; settings: read-out: Kinetic_solubility
[12] = test system: HepG2; experiment: as §1; type: toxicity, cell-based; settings: hepg2, 72 h
[13] = test system: Plasmodium falciparum; experiment: Antiplasmodial activity against drug resistant Plasmodium falciparum Dd2 infected in human RBC assessed as parasite growth inhibition incubated for 72 hrs by SYBR Green dye based fluorescence assay; type: functional, organism-based; settings: Plasmodium falciparum, Dd2, Erythrocyte, 72 h; summary of the method: as §2
[14] = Kinetic solubility of compound in PBS at pH 2 by HPLC analysis; type: physicochemical; settings: read-out: Kinetic_solubility
[15] = Metabolic stability in human liver microsomes assessed as intrinsic clearance per mg of protein at 1 uM incubated for 60 mins presence of NADPH regenerating buffer system by LC-MS analysis; type: ADME, Microsome; settings: 1 h
[16] = test system: Plasmodium falciparum; experiment: Antiplasmodial activity against Plasmodium falciparum mature stage V gametocyte assessed as inhibition of male gametocyte formation at 25 uM by luciferase reporter assay; type: functional, organism-based
[17] = test system: Plasmodium berghei; experiment: Antiplasmodial activity against liver stage Plasmodium berghei ANKA expressing GFP-Luc-SMCO infected in human HepG2-A16-CD81EGFP cells assessed as reduction in liver-stage development of luciferase-expressing parasite by luciferase reporter gene based bioluminescence assay; type: functional, organism-based
Summary of the method: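 Pb-Luc (P. berghei ANKA-GFP-Luc-SMCON) sporozoites infect HepG2-A16-CD81EGFP cells in phenol red-free DMEM with 5% FBS, glutamine, penicillin/streptomycin; compounds scored for blocking liver-stage development by luciferase signal.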

[18] = test system: Plasmodium falciparum; experiment: Antiplasmodial activity against Plasmodium falciparum mature stage V gametocyte assessed as inhibition of female gametocyte formation by luciferase reporter assay; type: functional, organism-based

`C[C@H]1c2cccc(O)c2C(=O)C2=C(O)[C@]3(O)C(=O)C(C(N)=O)=C(O)[C@@H](N(C)C)[C@@H]3[C@@H](O)[C@@H]21` [DOXYCYCLINE] gave a pIC50 [1] of less than 3.00.

Work on `CCN(CC)Cc1cc(Nc2ccnc3cc(Cl)ccc23)ccc1O` [AMODIAQUINE] yielded a pIC50 [1] of 5.07.

With `CC(=O)c1ccc(NC(=O)c2ccc(NC(=O)C3COc4ccccc4O3)cc2)cc1` (centres undefined) the Activity [2] was “Active”, the Activity [3] was “Active” and the CC50 at 72 h [4] was greater than 30 µM. It also gave a pEC50 [5] of 6.15.

For `CCN(CC)CCCC(C)Nc1ccnc2cc(Cl)ccc12` (centres undefined) [CHLOROQUINE], the Activity [2] was “Active”, the Activity [3] was “Active” and the CC50 at 72 h [4] was greater than 30 µM. For the same molecule, the inhibition [6] was “Dde”, the inhibition [7] was “Dde” and the inhibition [8] was “Dde”. The pIC50 [1] was 4.72, the inhibition [9] was “Dde” and the pEC50 [10] was 7.68. It also gave a pEC50 [5] of 7.85.

With `Cc1ccccc1N(C)C(=O)C(c1cncnc1)N(Cc1cccc(C(F)(F)F)c1)C1CC1` (racemic) the solubility kinetic [11] was greater than 45 µg/mL, the CC50 [12] was greater than 30 µM and the pEC50 [13] was 6.10. It also gave a solubility kinetic [14] of 11 µg/mL (≈ 24.2 µM), a CLH [15] of 531 µL/min/mg and a pEC50 [5] of 6.40.

Work on `COc1ccc2nc3cc(Cl)ccc3c(Nc3cc(CN4CCCC4)c(O)c(CN4CCCC4)c3)c2n1` [PYRONARIDINE] yielded a pIC50 [1] of 5.66.

With `Cc1cc(Nc2ccc3ccccc3c2)n2ncnc2n1` the pIC50 [1] was less than 3.00.

`Cc1ccccc1N(C)C(=O)C(c1cccnc1)N(Cc1cc(C(F)(F)F)ccc1F)C1CC1` (racemic) gave a solubility kinetic [11] of 1.5 µg/mL (≈ 3.18 µM), a CC50 [12] greater than 30 µM and a pEC50 [16] of 4.22. For the same molecule, the pEC50 [13] was 6.34, the solubility kinetic [14] was greater than 47 µg/mL and the pEC50 [17] was 5.15. The CLH [15] was 548 µL/min/mg, the pEC50 [18] was less than 4.60 and the pEC50 [5] was 6.51.

In the case of `Cc1cc(Nc2ccc(S(F)(F)(F)(F)F)cc2)n2nc(C(C)(F)F)nc2n1` [DSM-265], the Activity [2] was “Active”, the Activity [3] was “Active” and the CC50 at 72 h [4] was greater than 30 µM. The pEC50 [5] was 8.30.

Work on `Cc1ccccc1N(C)C(=O)C(c1cccnc1)N(Cc1cccc(C(F)(F)F)c1)C1CC1` (racemic) yielded a solubility kinetic [11] of 6.3 µg/mL (≈ 13.9 µM), a CC50 [12] greater than 30 µM and a pEC50 [13] of 6.23. It also gave a solubility kinetic [14] greater than 100 µg/mL, a CLH [15] of 781 µL/min/mg and a pEC50 [5] of 6.47.

In the case of `C[C@@H]1CC[C@H]2[C@@H](C)C(=O)O[C@@H]3O[C@@]4(C)CC[C@@H]1[C@]32OO4` [ARTEMISININ], the Activity [2] was “Active”, the Activity [3] was “Active” and the CC50 at 72 h [4] was greater than 30 µM. The pEC50 [10] was 7.52 and the pEC50 [5] was 7.89.

With `COc1ncnc(NS(=O)(=O)c2ccc(N)cc2)c1OC` [SULFADOXINE] the pIC50 [1] was less than 3.00.
